{
  "source": "ChEMBL document CHEMBL2203122",
  "about": "(J Med Chem, 2012)",
  "key": {"Rattus norvegicus [1]": {"tested_on": "Rattus norvegicus", "assay": "Inhibition of cocaine-induced conditioned place preference in rat assessed as time spent in the chamber at 300 mg/kg, ip administered 2.5 hrs prior to cocaine-challenge measured after 12 days for 15 mins (reference value: 7.1 +/- 0.6 mins)", "assay_type": "functional", "details": "route intraperitoneal"}, "Rattus norvegicus [2]": {"tested_on": "Rattus norvegicus", "assay": "Toxicity in Wistar albino rat assessed as mortality at 200 mg/kg, ip measured up to 3 weeks", "assay_type": "organism-based", "set-up": "dose 200 mg/kg, route intraperitoneal", "details": "in vivo, 504 h", "how_it_was_run": "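Mixed-sex Wistar albino rats, 15 per group, dosed ip once daily with drug in 0.9% saline. Monitored for mortality, moribundity, clinical signs, feed intake and body weight. Animals in distress over 24 h were euthanized. Some received food supplements or ip fluids during the first 3 weeks.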"}, "Rattus norvegicus [3]": {"tested_on": "Rattus norvegicus", "assay": "Retinotoxicity in Wistar albino rat assessed as increase rod implicit time at 200 mg/kg, ip administered QD for 45 to 90 days relative to control", "assay_type": "toxicity, organism-based", "set-up": "dose 200 mg/kg, route intraperitoneal", "details": "in vivo", "how_it_was_run": "(§1)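 Wistar albino rats, 9 weeks old at the start and of both sexes, received one i.p. injection daily for 45 or 90 days. The dose was in 0.9% saline made fresh weekly, against a saline vehicle group. After a 5–7 day washout and at least 12 h of dark adaptation, pupils were dilated (tropicamide 1%, phenylephrine 10%). ERG was then recorded from both eyes under ketamine/xylazine.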"}, "Rattus norvegicus [4]": {"tested_on": "Rattus norvegicus", "assay": "Retinotoxicity in Wistar albino rat assessed as increase mesopic implicit time at 200 mg/kg, ip administered QD for 45 to 90 days relative to control", "assay_type": "toxicity, organism-based", "set-up": "dose 200 mg/kg, route intraperitoneal", "details": "in vivo"}, "Rattus norvegicus [5]": {"tested_on": "Rattus norvegicus", "assay": "Retinotoxicity in Wistar albino rat assessed as increase cone implicit time at 200 mg/kg, ip administered QD for 45 to 90 days relative to control", "assay_type": "toxicity, organism-based", "set-up": "dose 200 mg/kg, route intraperitoneal", "details": "in vivo", "how_it_was_run": "as §1"}, "Rattus norvegicus [6]": {"tested_on": "Rattus norvegicus", "assay": "Retinotoxicity in female Wistar albino rat assessed as reduction in 10 Hz flicker ERG at 200 mg/kg, ip administered QD for 45 days by electroretinogram analysis relative to control", "assay_type": "toxicity, organism-based", "set-up": "dose 200 mg/kg, route intraperitoneal", "details": "in vivo, 1080 h"}, "Rattus norvegicus [7]": {"tested_on": "Rattus norvegicus", "assay": "Retinotoxicity in female Wistar albino rat assessed as reduction in 10 Hz flicker ERG at 200 mg/kg, ip administered QD for 90 days by electroretinogram analysis relative to control", "assay_type": "toxicity, organism-based", "set-up": "dose 200 mg/kg, route intraperitoneal", "details": "in vivo, 2160 h"}, "Rattus norvegicus [8]": {"tested_on": "Rattus norvegicus", "assay": "Retinotoxicity in male Wistar albino rat assessed as reduction in 10 Hz flicker ERG at 200 mg/kg, ip administered QD for 45 days by electroretinogram analysis relative to control", "assay_type": "toxicity, organism-based", "set-up": "dose 200 mg/kg, route intraperitoneal", "details": "in vivo, 1080 h"}, "Rattus norvegicus [9]": {"tested_on": "Rattus norvegicus", "assay": "Retinotoxicity in male Wistar albino rat assessed as reduction in 10 Hz flicker ERG at 200 mg/kg, ip administered QD for 90 days by electroretinogram analysis relative to control", "assay_type": "toxicity, organism-based", "set-up": "dose 200 mg/kg, route intraperitoneal", "details": "in vivo, 2160 h"}},
  "data": [
    {"smiles": "C=CC(N)CCC(=O)O", "note": "(centres undefined) [VIGABATRIN]", "values": [
      {"measurement": "Time", "setting": "Rattus norvegicus [1]", "result": 7.9, "unit": "min"},
      {"measurement": "Activity", "setting": "Rattus norvegicus [2]", "result": "Toxic"},
      {"measurement": "Activity", "setting": "Rattus norvegicus [3]", "result": "Toxic"},
      {"measurement": "Activity", "setting": "Rattus norvegicus [4]", "result": "Toxic"},
      {"measurement": "Activity", "setting": "Rattus norvegicus [5]", "result": "Toxic"},
      {"measurement": "Activity", "setting": "Rattus norvegicus [6]", "result": "Toxic"},
      {"measurement": "Activity", "setting": "Rattus norvegicus [7]", "result": "Toxic"},
      {"measurement": "Activity", "setting": "Rattus norvegicus [8]", "result": "Toxic"},
      {"measurement": "Activity", "setting": "Rattus norvegicus [9]", "result": "Toxic"}
    ]}
  ]
}
